Assay results taken from the RNAGym collection of RNA variant scans (doi:10.1126/science.aae0568).
This sample holds only a part of the variants without activity.

B1: tRNA (parent)
chain: GUUCCGUUGGCGUAAUGGUAACGCGUCUCCCUCCUAAGGAGAAGACUGCGGGUUCGAGUCCCGUACGGAACG

Variants of: B1
Test: yeast fitness relative to wild type (ratio to wild type); higher = fitter; tRNA-Arg(CCU), competitive growth, 37 C, YPD
Summary of the method: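 Start and end populations of a pooled competition were compared by 100-nucleotide paired-end sequencing of gene amplicons. The Saccharomyces cerevisiae strains carried tRNA-Arg(CCU) gene variants at the native genomic locus, synthesised with a 3% per-site mutation rate at 69 sites, and competed in YPD at 37°C for 24 hours in six parallel replicates. Darwinian fitness relative to wild type was based on the change in genotype frequencies. Genotypes required ≥ 100 starting reads, and estimates < 0.5 were set to 0.5.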
G18A C31G A40G C49U G52C showed a yeast fitness of 0.618.
For G17C U32C, the yeast fitness was 0.644.
In the case of G17C G63A C66U, the yeast fitness is reported as ≤ 0.5.
With G18A A69U the yeast fitness was 0.896.
In the case of G18A C27G C49G C62G C66U A69C, the yeast fitness is reported as ≤ 0.5.
With G18A C30G A37U C55G the yeast fitness was ≤ 0.5.
With G18A C30G A36C G44C the yeast fitness was ≤ 0.5.
For G18A A36G A42U A70C, the yeast fitness was 0.784.
In the case of G17C U19A C24G U26A C34U A69U, the yeast fitness is reported as ≤ 0.5.
For G17C G68C, the yeast fitness was 0.614.
With G18A A20U C29G A37U G48A the yeast fitness was ≤ 0.5.
In the case of G17C G52C, the yeast fitness is reported as ≤ 0.5.
With G18A A57U A70C the yeast fitness was 0.536.
In the case of G18A A20U A36U A65U, the yeast fitness is reported as ≤ 0.5.
In the case of G18A C24U G48C U53G, the yeast fitness is reported as 0.583.
In the case of G18A A45U C55A, the yeast fitness is reported as ≤ 0.5.
Variant G17C G44A G48A has a yeast fitness of 0.529.
For G18A A57G A69U, the yeast fitness was ≤ 0.5.
For G17U C27G C30U C60A, the yeast fitness was ≤ 0.5.
With G18A A42G G48C the yeast fitness was ≤ 0.5.
With G18A C22A C61A A65G A70U the yeast fitness was 0.585.
With G18A C30U G41C G50A G67C the yeast fitness was 0.666.
With G17C U35C A37G G51C the yeast fitness was ≤ 0.5.
For G17C U28A, the yeast fitness was 0.554.
For G17C G48U, the yeast fitness was ≤ 0.5.
With G18A A20U U59G the yeast fitness was ≤ 0.5.
With G17C U26C C46U U64A the yeast fitness was ≤ 0.5.
With G18A A21C G23U U32A A42U G48C the yeast fitness was ≤ 0.5.
In the case of G18A C27U C34G G48C C49U, the yeast fitness is reported as ≤ 0.5.
G18A C27U showed a yeast fitness of 0.712.
In the case of G18A C27G, the yeast fitness is reported as ≤ 0.5.
With G18A A40G A65G the yeast fitness was ≤ 0.5.
In the case of G17C U32G C34A A40U A43C, the yeast fitness is reported as ≤ 0.5.
For G18A C29U C31A A65G, the yeast fitness was ≤ 0.5.
In the case of G17C G48A C55U, the yeast fitness is reported as ≤ 0.5.
For G18A A21C G58C C60U, the yeast fitness was ≤ 0.5.
With G17C G56C G58C the yeast fitness was ≤ 0.5.
In the case of G18A A45C C49U C62G C66U, the yeast fitness is reported as ≤ 0.5.
With G17C G44C the yeast fitness was 0.58.
For G17U A37G A42U G48C C49U, the yeast fitness was ≤ 0.5.
For G18A C31A G56C, the yeast fitness was ≤ 0.5.
G18A C29G A37G C60A C62G gave a yeast fitness of 0.728.
For G17U A37U A57C, the yeast fitness was ≤ 0.5.
In the case of G18A C29U G52C, the yeast fitness is reported as ≤ 0.5.
For G17C U19C G68U, the yeast fitness was 0.569.
In the case of G18A A20G U54A A70G, the yeast fitness is reported as ≤ 0.5.
For G18A C24G G39C, the yeast fitness was ≤ 0.5.
G17U A21G C46U gave a yeast fitness of 0.588.
For G17C U28A C30A C31A C60G A65G, the yeast fitness was ≤ 0.5.
G18A C24U showed a yeast fitness of 0.646.
Work on G18A C24G yielded a yeast fitness of 0.666.
With G18A C31U G58A the yeast fitness was 0.643.
G18A A36C U64A showed a yeast fitness of 0.575.
For G17C U19A A36C A37U A65C, the yeast fitness was 0.592.
For G18A A37C, the yeast fitness was 0.727.
With G18A A37U the yeast fitness was 0.6.
With G18A A20G A69C the yeast fitness was ≤ 0.5.
For G18A A20C C34U A36U G39C A70U, the yeast fitness was ≤ 0.5.
For G17U A40C, the yeast fitness was 0.823.
For G18A C27A G48A, the yeast fitness was 0.612.
In the case of G18A A20U C29G A37U C55A C66U, the yeast fitness is reported as ≤ 0.5.
In the case of G18A C31A G56C A65C, the yeast fitness is reported as ≤ 0.5.
G18A C27U U28C C31A C55G C61A showed a yeast fitness of 0.572.
For G17C U19C A65G, the yeast fitness was 0.573.
Work on G17U G67C yielded a yeast fitness of 0.798.
In the case of G18A C29A C33U C60G, the yeast fitness is reported as ≤ 0.5.
In the case of G18A C24A C31A G68U, the yeast fitness is reported as ≤ 0.5.
With G18A C24G C27U C62U A70C the yeast fitness was ≤ 0.5.
For G17C G52C C61A C66G, the yeast fitness was 0.637.
In the case of G18A A43G, the yeast fitness is reported as 0.904.
G18A A43C showed a yeast fitness of 0.637.
In the case of G17C U59G, the yeast fitness is reported as 0.674.
For G18A C31G A40G G52C, the yeast fitness was ≤ 0.5.
In the case of G17U A21C G25C, the yeast fitness is reported as 0.541.
G18A A21U G48A gave a yeast fitness of 0.571.
For G17C U26C, the yeast fitness was 0.698.
In the case of G18A C33A A36C A43G C55G, the yeast fitness is reported as ≤ 0.5.
For G17C G41C, the yeast fitness was 0.664.
With G18A the yeast fitness was 0.76.
In the case of G18A A21U, the yeast fitness is reported as 0.528.
In the case of G18A C33U, the yeast fitness is reported as ≤ 0.5.
In the case of G18A C33G, the yeast fitness is reported as ≤ 0.5.
In the case of G17U U28A C29G C33U C34G A42U, the yeast fitness is reported as ≤ 0.5.
Variant G18A A42U has a yeast fitness of 0.683.
G18A A42C gave a yeast fitness of 0.635.
In the case of G18A A21U G68A, the yeast fitness is reported as ≤ 0.5.
For G17C G51A U59A C66A, the yeast fitness was ≤ 0.5.
For G18A C24U C30U C34U U54A, the yeast fitness was 0.531.
For G17C U26C U28C C29G A42C G51A, the yeast fitness was ≤ 0.5.
In the case of G17U C46G U54G, the yeast fitness is reported as ≤ 0.5.
G18A C22A C46G U53A C61G A70C gave a yeast fitness of 0.583.
In the case of G18A C30A C34G, the yeast fitness is reported as ≤ 0.5.
Variant G17C U28G G48A has a yeast fitness of 0.558.
Work on G18A A21C A37C C66A yielded a yeast fitness of 0.695.
G17C U64A gave a yeast fitness of 0.662.
For G17C U64C, the yeast fitness was 0.845.
G18A A20U C27G showed a yeast fitness of 0.526.
With G17U A69C A70G the yeast fitness was 0.643.
In the case of G18A C30U G41C G50A A65C, the yeast fitness is reported as ≤ 0.5.
With G18A A37C A42C C55U the yeast fitness was ≤ 0.5.
With G18A C24G C30U the yeast fitness was ≤ 0.5.
In the case of G18A C30U G41C, the yeast fitness is reported as ≤ 0.5.
Variant G17C G63A has a yeast fitness of 0.674.
For G17C U47A, the yeast fitness was 0.695.
With G18A C22A A37C G48A the yeast fitness was ≤ 0.5.
For G18A C30A G58A G68U, the yeast fitness was ≤ 0.5.
With G17C U19C the yeast fitness was 0.785.
For G18A C29G C49G G63C, the yeast fitness was ≤ 0.5.
In the case of G17U G25A G50A G63C, the yeast fitness is reported as ≤ 0.5.
In the case of G18A A57C, the yeast fitness is reported as 0.626.
G18A A57U showed a yeast fitness of 0.588.
Work on G18A A57G yielded a yeast fitness of 0.854.
Variant G18A A65U has a yeast fitness of 0.729.
In the case of G17U A45U C55U A70C, the yeast fitness is reported as ≤ 0.5.
Variant G18A C29A has a yeast fitness of 0.539.
In the case of G17C U19C U59A, the yeast fitness is reported as ≤ 0.5.
For G18A C30U A57C, the yeast fitness was ≤ 0.5.
In the case of G18A C27U U28C C31A C55G, the yeast fitness is reported as ≤ 0.5.
For G18A A65U A69U, the yeast fitness was 0.718.
Work on G18A C30U yielded a yeast fitness of 0.709.
In the case of G18A C29U U35C G52C, the yeast fitness is reported as ≤ 0.5.
G18A A21U U32A gave a yeast fitness of 0.593.
In the case of G18A C24U G58A, the yeast fitness is reported as ≤ 0.5.
In the case of G18A A20U C27G U47A, the yeast fitness is reported as ≤ 0.5.
In the case of G17C G67A, the yeast fitness is reported as 0.67.
For G18A A20U C22U U28A C33U G44C C60A, the yeast fitness was ≤ 0.5.
With G17C G56C G68A the yeast fitness was ≤ 0.5.
For G18A A21G C66U, the yeast fitness was ≤ 0.5.
For G18A C29U C31A C55U G68C, the yeast fitness was ≤ 0.5.
Variant G18A C29G A37G has a yeast fitness of 0.598.
In the case of G17U C24A C31U, the yeast fitness is reported as ≤ 0.5.
G18A C33U A42G showed a yeast fitness of 0.54.
For G18A C24U G68C, the yeast fitness was 0.538.
G17C U19C C27U A65C gave a yeast fitness of 0.641.
With G17C U26A A69C the yeast fitness was ≤ 0.5.
In the case of G18A C22G C24G G50A A69C, the yeast fitness is reported as ≤ 0.5.
For G18A C33G C34G, the yeast fitness was ≤ 0.5.
With G18A C24G C49A the yeast fitness was ≤ 0.5.
With G17U C55U A70G the yeast fitness was ≤ 0.5.
With G18A A21C A43C G48A G52A G63A the yeast fitness was ≤ 0.5.
In the case of G18A C22A C61A A65G, the yeast fitness is reported as ≤ 0.5.
For G18A A37U C61U U64A, the yeast fitness was ≤ 0.5.
Variant G18A C22A has a yeast fitness of 0.805.
Variant G18A C22G has a yeast fitness of 0.856.
With G18A C29U A37G the yeast fitness was ≤ 0.5.
With G18A A37G G52C C61A the yeast fitness was ≤ 0.5.
With G17C U28G U54A C62U A70C the yeast fitness was ≤ 0.5.
In the case of G18A C29U A45G A70G, the yeast fitness is reported as ≤ 0.5.
For G17C U19A C49G C66U, the yeast fitness was ≤ 0.5.
In the case of G17C U26G G39C A40U C61U, the yeast fitness is reported as ≤ 0.5.
Variant G18A C29G A37G G44C has a yeast fitness of 0.598.
With G17C U28G U54A the yeast fitness was ≤ 0.5.
In the case of G17C G44C C66U, the yeast fitness is reported as ≤ 0.5.
With G18A C30U C55G G68A the yeast fitness was ≤ 0.5.
For G18A A20U A69U, the yeast fitness was 0.686.
For G17C G52A G56A A65U A70G, the yeast fitness was ≤ 0.5.
With G18A C24U C29U C31U G39C the yeast fitness was ≤ 0.5.
With G17U G38A G68A the yeast fitness was ≤ 0.5.
In the case of G18A A20U C60A, the yeast fitness is reported as ≤ 0.5.
In the case of G17C G48A A65C, the yeast fitness is reported as 0.654.
In the case of G17C U53G, the yeast fitness is reported as ≤ 0.5.
For G17C U32G C33U G56A G58A, the yeast fitness was ≤ 0.5.
In the case of G17C U32A C66U A70G, the yeast fitness is reported as ≤ 0.5.
For G18A A37U G68C, the yeast fitness was 0.579.
Work on G17C G48C A65G yielded a yeast fitness of 0.562.
For G17C U28G C30U C61A A69U, the yeast fitness was ≤ 0.5.
For G17C G39C C66U A70U, the yeast fitness was ≤ 0.5.
